Measured values reported in ChEMBL document CHEMBL1146344, “Design, synthesis, and evaluation of 2-aryl-3-heteroaryl-1,3-thiazolidin-4-ones as anti-HIV agents” (Bioorg Med Chem, 2007).

Key:
[1] = Cytotoxicity against MT4 cells; format: cell-based; details: human
Method in brief: (§1)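 Mock-infected MT-4 or CEM cultures exposed to compound dilutions at 37 °C, with incubation times as in the antiviral runs. Viable cell number determined. Means of at least two separate experiments.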

[2] = Cytotoxicity against CEM cells; format: cell-based; details: human, CEM (CCRF-CEM) cells; method in brief: as §1

Fc1cccc(F)c1C1SCc2nc3ccccc3n21 (configuration not stated) [THIAZOLOBENZIMIDAZOLE]
CC50 [1]: 19.2 µM | CC50 [2]: 50 µM
